Source: paper PMC5755971 (Journal of the American Chemical Society, 2017)
Where a SMILES comes first, the peptide text is derived from it. [ ]: non-standard residue; d: D form. Dolaproine = CO[C@@H]([C@@H]1CCCN1)[C@@H](C)C(=O)O; Dil = CC[C@H](C)[C@H](NC)[C@@H](CC(=O)O)OC; NMeV = CN[C@H](C(=O)O)C(C)C

Key:
human CD22 = conditions: cited from earlier work
Daudi cells [1] = test: uptake of ligand-FITC conjugates by Daudi cells in pure mouse serum; format: cell-based; conditions: 60 min, 37 °C
In short: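 FITC-labelled ligand conjugates serially diluted and incubated with ~10^6 Daudi B cells in 100 uL pure mouse serum for 60 min at 37 °C. Cells washed twice in HBSS; uptake read by flow cytometry and curve-fitted.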

hCD22 [2] = molecular target: T1, hCD22 (Homo sapiens, UniProt P20273); test: flow cytometry competitive binding assay, Neu5Gc-PAA to hCD22-CHO cells
T1 sequence (P20273 20-847): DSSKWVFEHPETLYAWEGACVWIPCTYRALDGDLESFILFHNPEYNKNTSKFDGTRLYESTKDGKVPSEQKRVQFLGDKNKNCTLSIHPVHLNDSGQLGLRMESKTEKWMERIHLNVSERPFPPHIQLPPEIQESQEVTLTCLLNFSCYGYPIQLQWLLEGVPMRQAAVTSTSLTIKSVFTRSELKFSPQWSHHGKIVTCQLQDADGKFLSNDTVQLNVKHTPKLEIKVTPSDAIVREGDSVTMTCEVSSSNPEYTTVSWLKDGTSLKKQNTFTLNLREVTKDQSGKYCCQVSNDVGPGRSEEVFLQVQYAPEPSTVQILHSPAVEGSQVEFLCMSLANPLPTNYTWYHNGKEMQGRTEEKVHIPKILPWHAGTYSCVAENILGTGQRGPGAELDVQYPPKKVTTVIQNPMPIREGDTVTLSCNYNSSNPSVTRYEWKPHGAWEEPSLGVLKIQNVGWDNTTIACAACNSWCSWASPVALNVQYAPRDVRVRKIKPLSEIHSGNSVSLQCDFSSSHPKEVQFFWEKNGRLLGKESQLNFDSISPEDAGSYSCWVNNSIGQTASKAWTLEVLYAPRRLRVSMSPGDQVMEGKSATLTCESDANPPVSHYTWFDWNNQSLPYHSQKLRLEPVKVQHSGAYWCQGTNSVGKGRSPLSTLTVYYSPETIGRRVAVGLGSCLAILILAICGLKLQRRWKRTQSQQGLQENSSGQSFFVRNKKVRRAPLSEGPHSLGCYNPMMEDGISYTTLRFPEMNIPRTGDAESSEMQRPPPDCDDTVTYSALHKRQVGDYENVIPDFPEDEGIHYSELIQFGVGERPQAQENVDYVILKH
In short: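 Serial dilutions of sialoside ligands, quantified by periodate-resorcinol assay, mixed in cold HBSS/0.5% BSA with biotinylated Neu5Gcα2–6LacNAc-PAA (1 MDa, 1 μg/mL). ~10^6 hCD22-CHO cells added; 40 min, 4 °C, dark. Two washes, then streptavidin-PE (1:1000) for 30 min at 4 °C. Read by flow cytometry. Triplicate titrations; IC50 from curve fit, 0% = no polymer, 100% = polymer without competitor.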

Daudi cells [3] = test: cytotoxicity assay for ligand-toxin conjugates; format: cell-based; conditions: read-out: EC50 (cytotoxicity), 72h, MTT
hCD22 [4] = molecular target: T1, hCD22; conditions: equilibrium dialysis at 4° C; cited from earlier work

For O=C(CF)N[C@H]1[C@H]([C@H](O)[C@H](O)CNC(=O)c2cccc(Oc3ccccc3)c2)OC(O)(C(=O)O)C[C@@H]1O (stereo partly shown) [1c, 9-N-m-phenoxybenzamide-Neu5FAc], the “affinity for human CD22” value (human CD22) is given as “low micromolar range”.

For CC(=O)NC1C(O)CC(O)(C(=O)O)OC1C(O)C(O)CNC(=O)c1ccc(-c2ccccc2)cc1 (stereo not shown) [1a, 9-N-biphenyl carboxamide-Neu5Ac], the “affinity for human CD22” value (human CD22) is given as “low micromolar range”.

For CC(=O)NC1C(NC(=O)C[C@H](NC(=O)[C@H](C)NC(=O)[C@@H](NC(=O)[C@@H](N)CCCCN)C(C)C)C(=O)N[C@@H](CCCCN)C(=O)N[C@H](C(=O)O)[C@@H](C)O)OC(CO)C(OC2OC(CO)C(OC3OC(COC4OC(CO)C(O)C(O)C4OC4OC(CO)C(OC5OC(COC6(C(=O)[O-])CC(O)C(NC(C)=O)C([C@H](O)[C@H](O)CO)O6)C(O)C(O)C5O)C(O)C4NC(C)=O)C(O)C(OC4OC(CO)C(O)C(O)C4OC4OC(CO)C(OC5OC(COC6(C(=O)[O-])CC(O)C(NC(C)=O)C([C@H](O)[C@H](O)CO)O6)C(O)C(O)C5O)C(O)C4NC(C)=O)C3O)C(O)C2NC(C)=O)C1O.[Na+].[Na+] (stereo partly shown) [SGP], the “binding/uptake by Daudi cells” value (Daudi cells [1]) was “weak or no binding/uptake” and the “fold higher binding affinity for hCD22 compared to the monovalent ligand (6′SLN)” value (hCD22 [2]) was “three-fold higher”.

CC[C@H](C)[C@@H]([C@@H](CC(=O)N1CCC[C@H]1[C@H](OC)[C@@H](C)C(=O)N[C@@H](Cc1ccccc1)C(=O)O)OC)N(C)C(=O)[C@@H](NC(=O)[C@@H](NC)C(C)C)C(C)C [MMAF, monomethyl auristatin F] (H-[NMeV]V[Dil][Dolaproine]F-OH) showed an EC50 (Daudi cells [3]) of 0.2 µM.

In the case of Neu5Acα2–6Galβ1–4GlcNAc [6′SLN], the Kd (hCD22 [4]) is listed as 32 µM and the IC50 (hCD22 [2]; competition with Neu5Gc-PAA, 40 min, 4 °C) is listed as 62 µM.
